Values joined by “and” are separate entries in the source; they are usually repeats but may differ in a detail not shown here. Equal values may be shown once.
Tested on: Fibroblast
Test: Multiplex assay against human fibroblast
Assay type: toxicity, cell-based
Summary of the method: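 Phenotypes for tubulin, mitochondrial mass and membrane permeability are expressed as per cents of healthy-nucleus cells. Cells were stained live at seeding with Hoechst33342, BioTracker Green Microtubule Cytoskeleton Dye, MitoTracker Red and Annexin V Alexa Fluor 680, then imaged after compound addition on a CQ1 microscope at 37°C and 5% CO2. Machine-learning gating in CellPathfinder separated Hoechst high-intensity objects from normal cells, divided normal cells by nuclear state (healthy, pyknosed, fragmented) and divided pyknosed cells into mitotic or apoptotic.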

[1] = 12 h, 1 µM, compound concentration 1 uM
[2] = 12 h, 10 µM, compound concentration 10 uM
[3] = 24 h, 1 µM, compound concentration 1 uM
[4] = 24 h, 10 µM, compound concentration 10 uM
[5] = 48 h, 1 µM, compound concentration 1 uM
[6] = 48 h, 10 µM, compound concentration 10 uM

## CC(=O)NCCc1c(Cc2ccccc2)[nH]c2ccccc12 [LUZINDOLE]
[1]
  Population Apoptotic (%): 41% and 40%
  Population Fragmented Nuclei (%): 15% and 25%
  Population Healthy Nuclei (%): 65% and 39%
  Population Hoechst High Intensity Objects (%): 1% and 4%
  Population Membrane Permeable-Phenotype (%): 2% and 9%
  Population Mitochondria Different-Phenotype (%): 7% and 11%
  Population Mitotic Cells (%): 58% and 59%
  Population Normal (%): 98% and 95%
  Population Pyknosed Nuclei (%): 18% and 34%
  Population Tubulin-Different-Phenotype (%): 30% and 50%
  Total Cell Count: 129 and 134
[2]
  Population Apoptotic (%): 19% and 21%
  Population Fragmented Nuclei (%): 15% and 26%
  Population Healthy Nuclei (%): 69% and 59%
  Population Hoechst High Intensity Objects (%): 2%
  Population Mitochondria Different-Phenotype (%): 7% and 4%
  Population Mitotic Cells (%): 80% and 78%
  Population Normal (%): 97%
  Population Pyknosed Nuclei (%): 15% and 13%
  Population Tubulin-Different-Phenotype (%): 42% and 32%
  Total Cell Count: 140 and 105
[3]
  Population Apoptotic (%): 54% and 45%
  Population Fragmented Nuclei (%): 21% and 25%
  Population Healthy Nuclei (%): 61% and 47%
  Population Hoechst High Intensity Objects (%): 0% and 5%
  Population Membrane Permeable-Phenotype (%): 0% and 8%
  Population Mitochondria Different-Phenotype (%): 3% and 8%
  Population Mitotic Cells (%): 45% and 54%
  Population Normal (%): 99% and 94%
  Population Pyknosed Nuclei (%): 16% and 26%
  Total Cell Count: 134 and 137
[4]
  Population Apoptotic (%): 47% and 23%
  Population Fragmented Nuclei (%): 15% and 27%
  Population Healthy Nuclei (%): 67% and 59%
  Population Hoechst High Intensity Objects (%): 2% and 3%
  Population Membrane Permeable-Phenotype (%): 1% and 5%
  Population Mitochondria Different-Phenotype (%): 5% and 3%
  Population Mitotic Cells (%): 52% and 76%
  Population Normal (%): 97% and 96%
  Population Pyknosed Nuclei (%): 17% and 12%
  Population Tubulin-Different-Phenotype (%): 29% and 33%
  Total Cell Count: 138 and 105
[5]
  Population Apoptotic (%): 75% and 39%
  Population Fragmented Nuclei (%): 15% and 27%
  Population Healthy Nuclei (%): 72% and 55%
  Population Hoechst High Intensity Objects (%): 5% and 8%
  Population Membrane Permeable-Phenotype (%): 2% and 9%
  Population Mitochondria Different-Phenotype (%): 3% and 5%
  Population Mitotic Cells (%): 25% and 60%
  Population Normal (%): 94% and 91%
  Population Pyknosed Nuclei (%): 12% and 16%
  Population Tubulin-Different-Phenotype (%): 24% and 46%
  Total Cell Count: 134 and 149
[6]
  Population Apoptotic (%): 80% and 54%
  Population Fragmented Nuclei (%): 19% and 34%
  Population Healthy Nuclei (%): 70% and 54%
  Population Hoechst High Intensity Objects (%): 3% and 4%
  Population Membrane Permeable-Phenotype (%): 0% and 3%
  Population Mitochondria Different-Phenotype (%): 3%
  Population Mitotic Cells (%): 20% and 45%
  Population Normal (%): 96% and 95%
  Population Pyknosed Nuclei (%): 10%
  Population Tubulin-Different-Phenotype (%): 34% and 50%
  Total Cell Count: 147 and 111

## CN1CCN2c3ccccc3Cc3ccccc3C2C1.Cl (stereo not drawn) [MIANSERIN HYDROCHLORIDE]
[1]
  Population Apoptotic (%): 55% and 38%
  Population Fragmented Nuclei (%): 28% and 27%
  Population Healthy Nuclei (%): 56% and 50%
  Population Hoechst High Intensity Objects (%): 2% and 4%
  Population Mitochondria Different-Phenotype (%): 0% and 5%
  Population Mitotic Cells (%): 45% and 61%
  Population Normal (%): 97% and 95%
  Population Pyknosed Nuclei (%): 14% and 22%
  Population Tubulin-Different-Phenotype (%): 31% and 56%
  Total Cell Count: 138 and 119
[2]
  Population Apoptotic (%): 55% and 33%
  Population Fragmented Nuclei (%): 15% and 24%
  Population Healthy Nuclei (%): 68% and 48%
  Population Hoechst High Intensity Objects (%): 5% and 6%
  Population Membrane Permeable-Phenotype (%): 1% and 3%
  Population Mitochondria Different-Phenotype (%): 3% and 7%
  Population Mitotic Cells (%): 44% and 66%
  Population Normal (%): 94% and 93%
  Population Pyknosed Nuclei (%): 15% and 27%
  Population Tubulin-Different-Phenotype (%): 14% and 40%
  Total Cell Count: 126 and 116
[3]
  Population Apoptotic (%): 52% and 36%
  Population Fragmented Nuclei (%): 32% and 30%
  Population Healthy Nuclei (%): 55% and 50%
  Population Hoechst High Intensity Objects (%): 2% and 3%
  Population Membrane Permeable-Phenotype (%): 0% and 6%
  Population Mitochondria Different-Phenotype (%): 2% and 1%
  Population Mitotic Cells (%): 47% and 63%
  Population Normal (%): 97% and 96%
  Population Pyknosed Nuclei (%): 12% and 19%
  Population Tubulin-Different-Phenotype (%): 29% and 53%
  Total Cell Count: 143 and 119
[4]
  Population Apoptotic (%): 61% and 48%
  Population Fragmented Nuclei (%): 14% and 31%
  Population Healthy Nuclei (%): 73% and 47%
  Population Hoechst High Intensity Objects (%): 5% and 4%
  Population Membrane Permeable-Phenotype (%): 0% and 10%
  Population Mitochondria Different-Phenotype (%): 1% and 5%
  Population Mitotic Cells (%): 38% and 52%
  Population Normal (%): 95%
  Population Pyknosed Nuclei (%): 11% and 20%
  Total Cell Count: 120 and 127
[5]
  Population Apoptotic (%): 78% and 46%
  Population Fragmented Nuclei (%): 35% and 36%
  Population Healthy Nuclei (%): 55% and 51%
  Population Hoechst High Intensity Objects (%): 2% and 3%
  Population Membrane Permeable-Phenotype (%): 0% and 3%
  Population Mitochondria Different-Phenotype (%): 2% and 10%
  Population Mitotic Cells (%): 21% and 53%
  Population Normal (%): 97% and 96%
  Population Pyknosed Nuclei (%): 9% and 11%
  Population Tubulin-Different-Phenotype (%): 35% and 50%
  Total Cell Count: 151 and 116
[6]
  Population Apoptotic (%): 57% and 38%
  Population Fragmented Nuclei (%): 15% and 29%
  Population Healthy Nuclei (%): 71% and 55%
  Population Hoechst High Intensity Objects (%): 5% and 3%
  Population Membrane Permeable-Phenotype (%): 0% and 10%
  Population Mitochondria Different-Phenotype (%): 2% and 1%
  Population Mitotic Cells (%): 42% and 61%
  Population Normal (%): 94% and 96%
  Population Pyknosed Nuclei (%): 12% and 14%
  Population Tubulin-Different-Phenotype (%): 16% and 37%
  Total Cell Count: 115 and 125
